Assay outcomes: PubChem, several laboratories
PREPL inh: inhibits the human prolyl oligopeptidase-like enzyme; recombinant PREPL, fluorescence polarization activity-based probe; Q4J6C6; hit rate 0.68% among 320,000; inhibition, % at 5.96 µM; in the data active means inhibition above about 43%
MEKK3 PB1 HTS: raises or lowers MEK5 binding to the human MEKK3 PB1 domain | hit rate 1.4% among 290,000 | AID 1529 | binding response (% of control), % at 10 µM | bead-based flow cytometry, Alexa488-MEK5 binding to MEKK3; actives lie on both sides; 0 = blocked by unlabeled MEK5, 100 = vehicle;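 active means binding response more than 3 SD above or below the average of its plate-row segment, actives on both sides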;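 further: Alexa488 bead fluorescence after subtracting the streptavidin-only scavenger bead signal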
Target sequence (Q99759 whole entry, looked up, the tested form may be a part): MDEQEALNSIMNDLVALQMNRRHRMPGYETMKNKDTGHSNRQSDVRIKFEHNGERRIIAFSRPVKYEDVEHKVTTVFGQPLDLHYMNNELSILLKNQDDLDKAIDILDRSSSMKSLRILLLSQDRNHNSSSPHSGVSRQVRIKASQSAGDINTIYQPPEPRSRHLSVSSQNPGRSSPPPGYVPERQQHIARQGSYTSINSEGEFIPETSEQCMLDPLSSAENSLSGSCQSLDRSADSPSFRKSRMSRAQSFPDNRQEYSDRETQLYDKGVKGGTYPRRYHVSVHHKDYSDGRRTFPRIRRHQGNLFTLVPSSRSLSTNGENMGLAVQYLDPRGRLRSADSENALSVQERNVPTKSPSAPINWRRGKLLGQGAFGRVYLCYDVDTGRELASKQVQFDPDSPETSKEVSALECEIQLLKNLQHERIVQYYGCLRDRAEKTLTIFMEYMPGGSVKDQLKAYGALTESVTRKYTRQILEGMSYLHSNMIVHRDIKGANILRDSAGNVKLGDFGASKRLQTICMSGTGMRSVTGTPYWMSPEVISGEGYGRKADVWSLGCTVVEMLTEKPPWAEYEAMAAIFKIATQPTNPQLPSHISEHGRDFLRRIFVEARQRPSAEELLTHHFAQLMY
Apaf-1 inh: human Apaf-1 inhibition; O14727; reconstituted apoptosome caspase-3 activity, DEVD-Rh110 fluorescence; inhibition, % at 20 µM; hit rate 0.71% among 330,000; AID 489030; active means inhibition of at least 40% at 20 µM
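Assay system: Apoptosome proteins | Medium: pH 7.5 Hepes buffer with CHAPS, BSA, DTT | Also added: Cytochrome c and DEVD-Rh110 substrate | Times: 30 min plus 50 min, RT | Detection: Rhodamine 110 fluorescence at Ex 480/Em 540 nm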
UBC13 inh: human UBC13 polyubiquitination inhibition | P61088 | UBC13 polyubiquitin chain formation, TR-FRET | inhibition, % at 20 µM | hit rate 0.47% among 330,000 | AID 485273; in the data active means inhibition above about 45%, passing the limit was not always enough
MEKK2 mut-MEK5: signal of MEK5 binding to mutant human MEKK2 PB1 domain | bead flow cytometry, Alexa488-MEK5 binding to MEKK2 mutant | percent response, % at 10 µM | hit rate 0.35% among 290,000 | AID 1530; in the data active means percent response above about 24%, passing the limit was not always enough
MEKK2wt PB1 HTS: raises or lowers MEK5 binding to wildtype human MEKK2 PB1 domain | hit rate 1.1% among 290,000 | Q9Y2U5 | binding response (% of control), % at 10 µM | AID 1531 | bead flow cytometry, Alexa488-MEK5 binding to MEKK2 WT; actives lie on both sides; in the data active means binding response below about 67% or above about 130%
MEKK2wt confirm: raises or lowers MEK5 binding to wildtype human MEKK2, retest; shares compounds with MEKK3 PB1 HTS; bead flow cytometry, Alexa488-MEK5 binding to MEKK2 WT; actives lie on both sides; binding response (% of control), % at 10 µM; hit rate 2.4% among 5,900; in the data active means binding response below about 16% or above about 210%; inactive means in between
MEKK2mut-MEK5: signal of MEK5 binding to mutant human MEKK2, retest; shares compounds with MEKK3 PB1 HTS; bead flow cytometry, Alexa488-MEK5 binding to MEKK2 mutant; percent response, % at 10 µM; hit rate 2% among 5,900; AID 1893; in the data active means percent response mostly above about 71%, no sharp cut-off; inactive means mostly below about 38%;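 further: higher means compound restores mutant binding toward wildtype level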
MEKK3-MEK5 inh: confirmation of inhibitors of MEK5 binding to human MEKK3 | hit rate 1.8% among 5,900 | AID 1894 | binding response (% of control), % at 10 µM | bead flow cytometry, Alexa488-MEK5 binding to MEKK3; active compounds read low | shares compounds with MEKK3 PB1 HTS;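 active means binding response below 72% of control, or above a set upper limit, though filed actives all read lower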;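 further: lower values mean stronger disruption of MEK5 binding to MEKK3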
Hits are given with their value; n = inactive; x = not tested or not shown; [ ] = dose if it differs, or a comment. An excerpt weighted towards active compounds, which were near 3.1% of everything screened.

SMILES	PREPL inh	MEKK3 PB1 HTS	Apaf-1 inh	UBC13 inh	MEKK2 mut-MEK5	MEKK2wt PB1 HTS	MEKK2wt confirm	MEKK2mut-MEK5	MEKK3-MEK5 inh
CCOC(=O)c1sc(NC(C)=O)nc1-c1ccccc1	n	1.0[inhibitor]	n	n	n	-2.0[inhibitor]	n	n	n
CCCCN1C(=O)Cc2c1nc(N)c1c(N)nc(N(CCC)CCC)c(C#N)c21	n	x	x	x	x	x	x	x	x
CSc1nc2nc3c(cc2c(=O)n1-c1ccc(C)cc1)COC(C)(C)C3	n	129.0	n	n	n	n	n	n	n
COc1ccc(-c2nn(-c3ccccc3C)cc2CNCCc2cnc[nH]2)cc1F	n	n	n	n	n	149	n	n	n
CC(C)Oc1ccccc1C1(c2ccccc2)NC(=O)NC1=O (centres undefined)	n	n	n	n	n	n	x	x	x
COc1cccc(C(CNC(=O)C(c2ccccc2)c2ccccc2)N(C)C)c1 (centres undefined)	n	n	n	n	n	n	x	x	x
N#CC(C#N)=c1ccc2c(c1)N1C(c3ccccc3)=CC(c3ccccc3)C3CCCCC31N=2 (centres undefined)	n	27[inhibitor]	n	n	n	n	n	n	61
COC(=O)C1C(=O)N2CCCSC2=C(C#N)C1c1cccs1 (centres undefined)	n	55[inhibitor]	n	n	n	n	n	n	n
CCOC(=O)c1c(NC(=O)c2ccccc2N(C)S(=O)(=O)c2ccccc2)sc2c1CCCC2	n	n	n	n	n	n	x	x	x
Cc1ccc(Nc2nc(N)c([N+](=O)[O-])c(NCc3ccco3)n2)cc1	n	152.0	n	n	n	n	n	n	n
CN(CC(=O)Nc1cccc(F)c1)C(=O)c1sccc1-c1ccccc1	x	x	n	n	x	x	x	x	x
CCn1nnnc1-c1ccc(OC)c(S(=O)(=O)NCCc2ccccc2)c1	n	45.0[inhibitor]	n	n	n	n	n	n	n
COc1ccc(-c2csc(NC(=O)COC(=O)c3ccco3)n2)cc1	n	138	n	n	n	n	n	n	n
O=C(Cc1ccc([N+](=O)[O-])cc1)Nc1nnc(C2CC2)s1	n	171.0	n	n	n	n	n	n	n
Cc1ccc2[nH]cc(/C=C/c3cc[n+](C)cc3)c2c1	x	n	n	n	n	n	x	x	x
COc1cc(/C=C/C(=O)C2C(=O)C=C(C)OC2=O)cc(OC)c1O (centres undefined)	n	135.0	n	n	n	n	n	n	n
C=C(C)CN(CC)c1nc(N)c2c(N)nc3c(c2c1C#N)CC(=O)N3C12CC3CC(CC(C3)C1)C2	n	n	n	n	n	n	x	x	x
COc1cc(CCC(=O)N2CCN(c3ccccc3)CC2)cc(OC)c1OC	n	n	n	n	n	n	x	x	x
CCCN1C2CCCC1CC(NC(=S)Nc1ccc(OC)cc1)C2 (centres undefined)	n	n	n	n	n	n	x	x	x
CC(Nc1nc(-c2cccnc2)nc2ccccc12)c1ccc(F)cc1 (centres undefined)	n	n	n	n	n	n	x	x	x
CCOC(=O)CCCNC(=O)COC(=O)CCC(=O)c1ccc(F)cc1	n	2.0[inhibitor]	n	n	n	2.0[inhibitor]	n	n	n
Cc1c(C)n(Cc2ccccc2)c2ccc(C(=O)OCCCN(C)C)cc12	n	n	n	n	n	158	n	n	n
NC[C@H](O)c1ccc(O)c(O)c1	n	x	n	n	x	x	x	x	x
CN(C)c1ccc([N+](=O)[O-])cc1C(=O)O	n	129	n	n	n	n	n	n	n
CCOC(=O)C1=C(C)Nc2ccccc2N=C1NC(=O)c1cccc(S(=O)(=O)N(C)C)c1	n	3.0[inhibitor]	n	n	n	3.0[inhibitor]	n	n	n
SMILES	PREPL inh	MEKK3 PB1 HTS	Apaf-1 inh	UBC13 inh	MEKK2 mut-MEK5	MEKK2wt PB1 HTS	MEKK2wt confirm	MEKK2mut-MEK5	MEKK3-MEK5 inh
Cc1cc(C)cc(OCCNC(=O)c2cc(S(=O)(=O)N3CCOCC3)ccc2F)c1	n	n	n	n	n	n	x	x	x
CC(C)Cn1c(NCCO)nc2ccccc21	n	61[inhibitor]	n	n	n	n	n	n	n
Cc1ccc(NC(=O)c2cc(S(=O)(=O)NCCC3=CCCCC3)ccc2F)cc1	n	128	n	n	n	n	n	n	n
c1ccc2c(c1)ncc1cccn12	n	n	n	n	n	n	x	x	x
Nc1nc(SCC(=O)Nc2ccccc2)nc2nc3c(cc12)CCCC3	n	n	n	n	n	n	x	x	x
Cc1cccc(C)c1NC(=O)Cn1nnc(-c2ccc(CN3CCC(C)CC3)cc2)n1	n	144	n	n	n	n	n	n	n
C=CCn1c(SCC(=O)Nc2cccc(S(N)(=O)=O)c2)nnc1C1CCCCC1	n	x	n	n	x	x	x	x	x
COCCN(Cc1ccccc1)C(=O)c1cccc(S(=O)(=O)N2CCN(c3ccc(F)cc3)CC2)c1	n	x	n	n	x	x	x	x	x
N#C/C(=C\c1ccccc1OCc1ccc(C(=O)O)cc1)c1ccccc1	n	50.0[inhibitor]	n	n	n	n	n	n	n
S=C(NCCN1CCOCC1)N/N=C/c1c2ccccc2cc2ccccc12	n	1.0[inhibitor]	n	n	n	-2.0[inhibitor]	n	n	n
COC(=O)[C@]1(Cc2ccccc2)N[C@H](CN(C)C(=O)c2ccc(C)cc2)[C@@H]2C(=O)N(Cc3ccccc3)C(=O)[C@@H]21	n	x	n	n	x	x	x	x	x
COc1cc(/C=C2\SC(=S)N(C(C(=O)O)c3ccccc3)C2=O)cc(OC)c1OC (centres undefined)	n	n	n	n	n	n	x	x	x
COc1ccc(CNC(=O)c2n[nH]c3ccccc23)cc1OC	n	n	n	n	n	n	x	x	x
O=c1oc2ccccc2cc1-c1csc(Cc2nc(-c3ccc(Cl)cc3)cs2)n1	n	n	n	n	n	n	x	x	x
O=C1N[C@@H](Cc2ccccc2)C(=O)N2[C@@H]1C[C@@]1(Br)c3ccccc3N(S(=O)(=O)c3ccccc3)[C@@H]21	n	n	n	n	n	n	x	x	x
O=c1oc2ccccc2cc1-c1nc2ccccc2o1	n	n	n	n	n	n	x	x	x
Cc1cccc2sc(N(CCCN(C)C)C(=O)COc3ccc(Cl)cc3)nc12	n	n	n	n	53	191	n	n	n
CCN(CC)CCCCN1c2ccccc2Sc2ccccc21	n	n	n	n	n	136	n	n	n
CC(=O)c1ccc(NC(=O)CSc2ccc(-c3ccc4c(c3)OCO4)nn2)cc1	n	130	n	n	n	n	n	n	n
CCc1ccc(C(=O)N2CCN(c3ccc(NC(=O)c4cccnc4)cc3)CC2)cc1	n	n	n	n	n	n	x	x	x
